Here are results for 18 molecules from ChEMBL document CHEMBL3351892, “Synthesis and structure-activity relationship of non-peptidic antagonists of neuropilin-1 receptor” (Bioorg Med Chem Lett, 2014).

Test [1] concerns HUVEC. The experiment in a line: Cytotoxicity against HUVEC after 48 hrs by WST1 assay. Type of test: functional, cell-based. Conditions: Homo sapiens. The gist of the method: (§1)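 WST-1 viability: HUVEC seeded 3 × 10^3, MDA-MB-231 5 × 10^3 cells/well; compounds added one day after seeding at varied concentrations (up to 10 µM); after 48 h medium removed, WST-1 added, 1–2 h at 37 °C, OD 490 nm. Mean of three independent experiments, triplicate per concentration; IC50 from sigmoid dose–response fit.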
On the technique in general: Tetrazolium assays rely on reduction of a dye to a coloured formazan, in cell work by metabolically active cells.

The test system of test [2] is MDA-MB-231. The experiment in a line: Cytotoxicity against human MDA-MB-231 after 48 hrs by WST1 assay. The class given is functional, cell-based. The conditions noted are these: MDA-MB-231, 48 h. The gist of the method: as §1
Test [3] concerns the target Neuropilin-1 (Homo sapiens) (UniProt O14786). The experiment in a line: Inhibition of biotinylated VEGFA165 binding to NRP1 (unknown origin) at 10 uM by chemiluminescent assay. The gist of the method: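 NRP-1 coated overnight at 0.2 µg/mL in PBS, 4 °C; washed PBS/0.5% Tween 20, blocked 0.5% BSA 2 h 37 °C. Compound preincubated 1 h at 37 °C, then biotinylated VEGF-A165 with 4 µg/mL heparin 2 h at 37 °C; chemiluminescent read-out; percent displacement of bound tracer at 10 µM.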

Test [4] concerns MDA-MB-231. The experiment in a line: Inhibition of cell proliferation of human MDA-MB-231 after 72 hrs by crystal violet adhesion based colorimetric assay. The class given is functional. The conditions noted are these: MDA-MB-231, 72 h. The gist of the method:
(§2)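 Crystal violet adhesion: HUVEC 3 × 10^3, MDA-MB-231 5 × 10^3 cells/well, treated 72 h at varied concentrations (up to 10 µM); fixed 4% paraformaldehyde 15 min, PBS pH 7.4 wash, 0.04% crystal violet 30 min, solubilized 2% Triton X-100, OD 595 nm. Mean of three independent experiments in triplicate; IC50 from sigmoid dose–response curve.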

Test [5] deals with HUVEC. Put plainly: Inhibition of cell proliferation of HUVEC after 72 hrs by crystal violet adhesion based colorimetric assay. The class given is functional. Conditions: Homo sapiens. The gist of the method:
as §2

Chain of Neuropilin-1 (Homo sapiens) (O14786 whole entry): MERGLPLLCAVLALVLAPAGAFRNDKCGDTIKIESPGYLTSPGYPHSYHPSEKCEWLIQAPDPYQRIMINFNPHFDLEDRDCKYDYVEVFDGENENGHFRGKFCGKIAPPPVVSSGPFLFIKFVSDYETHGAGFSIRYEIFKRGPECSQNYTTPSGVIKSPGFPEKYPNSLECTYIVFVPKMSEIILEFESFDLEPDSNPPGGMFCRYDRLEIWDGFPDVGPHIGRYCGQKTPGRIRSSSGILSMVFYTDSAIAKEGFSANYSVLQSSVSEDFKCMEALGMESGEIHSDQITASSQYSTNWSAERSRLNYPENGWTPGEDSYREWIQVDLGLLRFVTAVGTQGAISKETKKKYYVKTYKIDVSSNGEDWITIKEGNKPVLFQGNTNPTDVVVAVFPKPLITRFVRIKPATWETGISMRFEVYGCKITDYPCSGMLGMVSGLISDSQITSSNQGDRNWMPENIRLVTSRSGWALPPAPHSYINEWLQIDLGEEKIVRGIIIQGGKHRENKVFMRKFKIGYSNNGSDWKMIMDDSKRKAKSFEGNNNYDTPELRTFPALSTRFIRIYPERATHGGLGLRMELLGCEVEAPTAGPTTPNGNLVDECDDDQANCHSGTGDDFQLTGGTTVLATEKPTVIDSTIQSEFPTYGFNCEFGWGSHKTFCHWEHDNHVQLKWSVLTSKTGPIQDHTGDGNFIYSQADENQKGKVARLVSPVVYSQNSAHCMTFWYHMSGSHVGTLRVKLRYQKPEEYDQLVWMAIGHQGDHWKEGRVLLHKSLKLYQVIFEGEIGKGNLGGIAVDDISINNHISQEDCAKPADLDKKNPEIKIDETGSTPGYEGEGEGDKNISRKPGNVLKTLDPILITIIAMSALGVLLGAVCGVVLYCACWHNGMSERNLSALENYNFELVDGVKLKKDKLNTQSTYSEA

On to `N#Cc1ccc2[nH]c(-c3cccc(NC(=S)NC(=O)c4ccc5c(c4)OCCO5)c3)nc2c1`, for which the IC50 (commonly the concentration that inhibits the measured activity by half) is 1 µM in the test with HUVEC [1] and above 10 µM in the test with MDA-MB-231 [2]. Also, in test [3], the inhibition (commonly the relative decrease from the control value, in per cent) turned out to be 0%.
Regarding `S=C(NCc1ccc2c(c1)OCO2)Nc1cccc(-c2nc3ccccc3[nH]2)c1`, the IC50 with HUVEC [1], with MDA-MB-231 [2], with MDA-MB-231 [4] and in the test with HUVEC [5] was above 10 µM in each case.
`COc1ccc(C(=O)NC(=S)Nc2cccc(-c3nc4ccccc4[nH]3)c2)cc1OC`: the IC50 in the test with HUVEC [1] was 6 µM; with MDA-MB-231 [2] it was above 10 µM; in the test on MDA-MB-231 [4] it was 10 µM; in the test with HUVEC [5], 5 µM.
The corresponding values for `O=C(NC(=S)Nc1cccc(-c2nc3ccccc3[nH]2)c1)c1ccccc1` are above 10 µM, above 10 µM, above 10 µM and above 10 µM.
The corresponding values for `Cc1ccc(-c2nc3ccccc3[nH]2)cc1NC(=S)NC(=O)c1ccccc1` are above 10 µM, above 10 µM, above 10 µM and above 10 µM.
As for `Cc1ccc(-c2nc3ccccc3[nH]2)cc1NC(=S)NC(=O)c1ccc2c(c1)OCCO2`, the IC50 is 0.24 µM in the test on HUVEC [1], 0.53 µM with MDA-MB-231 [2], 0.5 µM in the test on MDA-MB-231 [4] and 0.15 µM in the test with HUVEC [5]. In test [3], the inhibition came to 34%.
`O=C(NC(=S)Nc1cccc(-c2nc3ccccc3[nH]2)c1)c1ccc2c(c1)OCCO2`: the IC50 with HUVEC [1] was 0.05 µM; with MDA-MB-231 [2], 0.4 µM; with MDA-MB-231 [4] it was 0.5 µM; in the test on HUVEC [5], below 0.1 µM. The same molecule yielded an inhibition in test [3] of 38%.
Molecule `CCOc1ccc(C(=O)NC(=S)Nc2cc(-c3nc4ccccc4[nH]3)ccc2C)cc1OCC` came in with an IC50 in the test with HUVEC [5] of 6 µM. Besides, in test [3], the inhibition is 32%.
As for `CCOc1ccc(C(=O)NC(=S)Nc2cccc(-c3nc4ccccc4[nH]3)c2)cc1OCC`, the IC50 with HUVEC [1] and in the test on HUVEC [5] was 8 µM throughout. Further, in test [3], the inhibition stood at 14%.
As to `Cc1ccc(-c2nc3ccccc3s2)cc1NC(=S)NC(=O)c1ccc2c(c1)OCO2`, the IC50 with HUVEC [1] was 5 µM; with MDA-MB-231 [2] it was above 10 µM; in the test on MDA-MB-231 [4], above 10 µM; with HUVEC [5], 5 µM.
`O=C(NC(=S)Nc1cccc(-c2nc3ccccc3[nH]2)c1)c1ccc2c(c1)OCO2`: the 50% inhibitory concentration (IC50) with HUVEC [1] worked out at 0.3 µM; in the test on MDA-MB-231 [2], 6 µM; in the test on MDA-MB-231 [4] it was 6 µM; in the test with HUVEC [5] it was 0.3 µM. In addition, the inhibition in test [3] turned out to be 46%.
With `O=C(NC(=S)Nc1cccc(-c2nc3ccccc3s2)c1)c1ccc2c(c1)OCO2`, the IC50 in the test on HUVEC [1] came out at 1 µM; in the test on MDA-MB-231 [2] it was 10 µM; in the test with MDA-MB-231 [4], 8 µM; in the test on HUVEC [5] it was 0.9 µM. For the same molecule, in test [3], the inhibition worked out at 14%.
For `COc1ccc(C(=O)NC(=O)Nc2cccc(-c3nc4ccccc4[nH]3)c2)cc1OC`, the IC50 in the test on HUVEC [1] and with HUVEC [5] was 8 µM in each case.
Take `O=C(NC(=S)Nc1cccc(-c2nc3ccccc3s2)c1)c1ccc2c(c1)OCCO2`: the IC50 with HUVEC [1] was 2.6 µM; in the test with MDA-MB-231 [2], above 10 µM; with MDA-MB-231 [4] it was above 10 µM; in the test with HUVEC [5], 2.6 µM.
With `Cc1ccc(-c2nc3ccccc3[nH]2)cc1NC(=S)NCc1ccc2c(c1)OCO2`, the IC50 with HUVEC [1], with MDA-MB-231 [2], in the test on MDA-MB-231 [4] and in the test on HUVEC [5] was above 10 µM each time.
In the case of `Cc1ccc(-c2nc3ccccc3[nH]2)cc1NC(=S)NC(=O)c1ccc2c(c1)OCO2`, the IC50 came out at 1.5 µM in the test on HUVEC [1], 6 µM in the test with MDA-MB-231 [2], 6 µM in the test with MDA-MB-231 [4] and 0.75 µM in the test on HUVEC [5].
`N#Cc1ccc2[nH]c(-c3cccc(NC(=S)NC(=O)c4ccc5c(c4)OCO5)c3)nc2c1`: half-maximal inhibition in the test on HUVEC [5] (IC50) required 6 µM. This molecule also displayed an inhibition in test [3] of 37%.
For the molecule `Cc1ccc(-c2nc3cc(F)ccc3[nH]2)cc1NC(=S)NC(=O)c1ccc2c(c1)OCO2`, the IC50 with HUVEC [1] and in the test on HUVEC [5] was above 10 µM in each case.
